BB579 growth dn – yeast BB579 growth reduction in restrictive medium. S. cerevisiae BB579 growth, OD615, 48 h. inhibition, % at 10 µM. 0.51% of 140,000 active;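 active means inhibition above a set limit, 3 SD over the mean compound inhibition, cut at about 44% in these data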
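System: DeaD yeast strain BB579; buffer or medium: CSMM-D dextrose restrictive medium; technique: OD at 615 nm; schedule: 4 h cell preincubation, 48 h compound exposure, 30 °C humidified; doses: single 10 µM dose; controls: amphotericin B 10 µg/mL, positive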
Phagocyt inh – macrophage phagocytosis inhibition; J774A.1 macrophage IgG-bead phagocytosis, imaging; AID 1029; inhibition, % at 5 µM; 0.07% of 110,000 active;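 active means inhibition above the mean of the plate negative controls plus 5 SD, cut at about 13% in these data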;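 further: phagocytic index as fraction of beads internalized from green versus red external bead signal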
RAM inhibit – inhibitors of the yeast RAM network. S. cerevisiae dse1pr::URA3 reporter, 5-FOA growth OD615, 2 d; analog-sensitive cbk1-as2 kinase mutant strain. inhibition, % at 50 µM. 1.8% of 190,000 active. AID 868;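 active means inhibition above a set limit, 3 SD over mean compound inhibition, cut at about 8.4% in these data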;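 further: inhibition rescues growth on 5-FOA so higher OD means more RAM inhibition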
Yeast life ext – extends the lifespan of yeast. 0.68% of 130,000 active. S. cerevisiae growth with nicotinamide, OD615; deaD strain in restrictive glucose medium. AID 775. inhibition of the nicotinamide effect, % at 10 µM;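 active means inhibition above a set limit, placed 3 SD over the median of all compounds, cut at about 26% in these data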
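Assay system: DeaD-strain S. cerevisiae. Medium: CSMM-D glucose medium, restrictive. Reagent: nicotinamide, 1.5 mM, co-present with compound. Compound: 10 µM single point, 0.25% DMSO. Schedule: culture preincubation 4 h, compound exposure 48 h, both 30 °C. Detection: absorbance at 615 nm.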
RAM 5-FOA – RAM network inhibition, efflux-deficient strain; shares compounds with RAM inhibit; S. cerevisiae efflux-deficient reporter strain, 5-FOA growth OD615, 2 days; max inhibition, %; 1,200 tested, under 10 active; AID 1305; call rule not given here
A number is an active result. Only some compounds are listed: those with a hit (about 2.7% of all), similar ones and a draw of the others.

How did Cc1[nH]n(-c2ccccc2)c(=O)c1C(C[N+](=O)[O-])c1ccc(Cl)cc1 (configuration not stated) do in these assays?
BB579 growth dn: inactive; Phagocyt inh: inactive; RAM inhibit: inactive; Yeast life ext: inactive

What do the screens show for `COc1cccc(CN(Cc2ccco2)S(=O)(=O)c2ccc(S(=O)(=O)NCc3ccccc3)cc2)c1OC`?
BB579 growth dn: inactive; RAM inhibit: 14.2; RAM 5-FOA: inactive

What do the screens show for `CCSc1ccc2cc(OC)ccc2[n+]1CC`?
RAM inhibit: inactive

What do the screens show for `O=C(CSc1nnc(-c2ccc(Cl)s2)o1)N1CCCc2ccccc21`?
BB579 growth dn: inactive; Phagocyt inh: inactive; RAM inhibit: 14; Yeast life ext: inactive; RAM 5-FOA: inactive

How did COc1ccc(C(=O)NNC(=O)C(Cc2ccc(O)cc2)NC(=O)c2ccccc2NC(=O)c2ccc(OC)cc2)cc1 (configuration not stated) do in these assays?
BB579 growth dn: inactive; Phagocyt inh: inactive; RAM inhibit: 12; Yeast life ext: inactive; RAM 5-FOA: inactive

What do the screens show for `N#Cc1nc(COc2ccccc2)oc1N1CCN(Cc2ccccc2)CC1`?
BB579 growth dn: inactive; Phagocyt inh: inactive; RAM inhibit: inactive; Yeast life ext: inactive

What do the screens show for `C/C(=N\OC(=O)c1ccc(OC(C)C)cc1)c1ccc(C)c(C)c1`?
BB579 growth dn: inactive; Phagocyt inh: inactive; RAM inhibit: 12; Yeast life ext: inactive; RAM 5-FOA: inactive

How did COc1cccc(CN(Cc2ccccc2F)S(=O)(=O)c2ccc(S(=O)(=O)NCc3ccccc3)cc2)c1 do in these assays?
BB579 growth dn: inactive; Phagocyt inh: inactive; RAM inhibit: 17.9; Yeast life ext: inactive; RAM 5-FOA: inactive

Results for Cn1cnnc1SC1c2cccc3cccc(c23)C1NS(=O)(=O)c1ccc(Cl)cc1 (configuration not stated) ?
BB579 growth dn: inactive; Phagocyt inh: inactive; RAM inhibit: 12; Yeast life ext: inactive; RAM 5-FOA: inactive

Results for O=c1c2cc(NC(=S)N3CCC(N4CCCCC4)CC3)ccc2nc2n1CCCCC2 ?
RAM inhibit: inactive

How did Cc1cccc2c1N(CCCOc1ccccc1)C(=O)C2=O do in these assays?
BB579 growth dn: inactive; RAM inhibit: inactive; Yeast life ext: inactive

What do the screens show for `O=C(O)CC(NC(=O)C1c2ccccc2Oc2ccccc21)c1ccc(OC2CCCC2)cc1` (configuration not stated)?
RAM inhibit: inactive

How did Cc1ccc(Cc2nnc3n(-c4cccc(C)c4)nc(C(=O)c4ccccc4)n3c2=O)cc1 do in these assays?
BB579 growth dn: inactive; RAM inhibit: 15; RAM 5-FOA: inactive

What do the screens show for `Cc1ccc(-c2cc3ccccc3nc2N2CCCC2)cc1`?
BB579 growth dn: inactive; Phagocyt inh: inactive; RAM inhibit: inactive; Yeast life ext: inactive

What do the screens show for `O=C(NCCOc1ccccc1)c1cc(C(=O)NCCOc2ccccc2)cc([N+](=O)[O-])c1`?
BB579 growth dn: inactive; RAM inhibit: 14; Yeast life ext: inactive; RAM 5-FOA: inactive

Results for CCCCCCNC(=O)CC(c1ccccc1)c1cc(Br)ccc1O (configuration not stated) ?
BB579 growth dn: inactive; RAM inhibit: 11.4; RAM 5-FOA: inactive

What do the screens show for `COC(=O)C1=C(O)C(C(=O)OC)C(c2ccc(C)cc2)C(C#N)(C#N)C1c1ccc(C)cc1` (configuration not stated)?
BB579 growth dn: inactive; RAM inhibit: 8.5

What do the screens show for `CCC(=O)c1ccc(OCc2ccc(C(=O)c3ccccc3)cc2)cc1`?
RAM inhibit: inactive

What do the screens show for `Cc1[nH]n(-c2ncc(-c3ccccc3)s2)c(=O)c1C(c1ccc(Cl)cc1)C(C#N)C#N` (configuration not stated)?
BB579 growth dn: inactive; Phagocyt inh: inactive; RAM inhibit: 12.4; Yeast life ext: 35.1; RAM 5-FOA: inactive

How did CCCCN(CC(=O)NCc1ccc(Cl)cc1)S(=O)(=O)c1ccc2c(c1)OCCO2 do in these assays?
BB579 growth dn: inactive; RAM inhibit: 13; Yeast life ext: inactive; RAM 5-FOA: inactive

Results for CC(=O)OC1COC(N2CCc3cc(Br)c([N+](=O)[O-])cc32)C(OC(C)=O)C1OC(C)=O (configuration not stated) ?
BB579 growth dn: inactive; Phagocyt inh: inactive; RAM inhibit: inactive; Yeast life ext: inactive

How did COC(=O)c1cc(=O)n(Cc2ccc3c(c2)OCO3)c(=Nc2ccc(F)c(Cl)c2)s1 do in these assays?
BB579 growth dn: inactive; Phagocyt inh: inactive; RAM inhibit: inactive; Yeast life ext: inactive

How did NS(=O)(=O)c1cccc(NC(=O)COC(=O)C2(c3cccc(F)c3)CCCC2)c1 do in these assays?
BB579 growth dn: inactive; Phagocyt inh: inactive; RAM inhibit: inactive; Yeast life ext: inactive

What do the screens show for `O=C(N/N=C/c1ccc(Br)cc1)c1ccc(Br)o1`?
BB579 growth dn: inactive; Phagocyt inh: inactive; RAM inhibit: inactive; Yeast life ext: inactive

How did COC(=O)C1=C(C)N(c2ccc(C)c(C)c2)/C(=C/c2ccco2)C1=O do in these assays?
RAM inhibit: inactive

Results for Cc1cccc(Nc2nc(NCc3ccco3)c3ccccc3n2)c1 ?
BB579 growth dn: inactive; Phagocyt inh: inactive; RAM inhibit: 16; Yeast life ext: inactive; RAM 5-FOA: inactive

Results for C(#CCN1CCCC1)CC(c1ccccc1)c1ccccc1 ?
RAM inhibit: inactive

How did O=C(c1cc(C2CC2)on1)N1CCN(c2ccccc2)CC1 do in these assays?
BB579 growth dn: inactive; Phagocyt inh: inactive; RAM inhibit: inactive; Yeast life ext: inactive

How did CCCN(CC1CC1)C(=O)CSc1ncnc2sc(C)c(C)c12 do in these assays?
BB579 growth dn: inactive; Phagocyt inh: inactive; RAM inhibit: 14; Yeast life ext: inactive; RAM 5-FOA: inactive

How did Cc1cccc(NC(=O)CCc2ccc(S(=O)(=O)NC3CCCCC3)cc2)c1 do in these assays?
BB579 growth dn: inactive; Phagocyt inh: inactive; RAM inhibit: inactive; Yeast life ext: inactive

What do the screens show for `Cc1cc(C(=O)Nn2c(-c3ccc(Br)cc3)nc3ccccc3c2=O)ccc1[N+](=O)[O-]`?
BB579 growth dn: inactive; Phagocyt inh: inactive; RAM inhibit: inactive; Yeast life ext: inactive

How did Oc1c(Cl)cc(Cl)c2c1NCCC2 do in these assays?
BB579 growth dn: 99; Phagocyt inh: inactive; RAM inhibit: inactive; Yeast life ext: inactive

What do the screens show for `COc1ccc(NC(=S)N(CCN(C)C)C(C)c2ccco2)cc1Cl` (configuration not stated)?
BB579 growth dn: inactive; Phagocyt inh: inactive; RAM inhibit: inactive; Yeast life ext: inactive

How did COc1ccc(Cc2nc(C(=O)Nc3ccccc3)cs2)cc1 do in these assays?
BB579 growth dn: inactive; Phagocyt inh: inactive; RAM inhibit: inactive; Yeast life ext: inactive

Results for O=C(O)c1cc2cc(Cl)cc(Cl)c2oc1=O ?
BB579 growth dn: inactive; Phagocyt inh: inactive; RAM inhibit: inactive; Yeast life ext: inactive

Results for Cc1cc(C)c(S(=O)(=O)Nc2ccc3c(c2)CCC3)c(C)c1 ?
BB579 growth dn: inactive; Phagocyt inh: inactive; RAM inhibit: 13; Yeast life ext: inactive; RAM 5-FOA: inactive

What do the screens show for `Cc1cccc(Nc2nnc(SCC(=O)NCc3cccs3)s2)c1C`?
BB579 growth dn: inactive; Phagocyt inh: inactive; RAM inhibit: inactive; Yeast life ext: inactive

Results for CCCCN(C(=O)c1cccc2c(=O)c(C)c(-c3ccccc3)oc12)c1ccccc1 ?
BB579 growth dn: inactive; Phagocyt inh: inactive; RAM inhibit: 16; Yeast life ext: 29; RAM 5-FOA: inactive

What do the screens show for `O=C(NC1CCCCCC1)c1c(O)c2ccccc2[nH]c1=O`?
BB579 growth dn: inactive; Phagocyt inh: inactive; RAM inhibit: inactive; Yeast life ext: inactive

What do the screens show for `O=C(O)c1ccc2c(c1)C(=O)N(N1C(=O)c3ccccc3C1=O)C2=O`?
BB579 growth dn: inactive; Phagocyt inh: inactive; RAM inhibit: inactive; Yeast life ext: inactive

Results for CCOC(=O)c1c(NC(=O)CSc2nnnn2C)sc(C)c1C ?
BB579 growth dn: inactive; RAM inhibit: inactive; Yeast life ext: inactive

What do the screens show for `O=C(NCc1cccs1)C(=O)c1cn(CC(=O)N2CCCC2)c2ccccc12`?
RAM inhibit: inactive
